What was measured:
[1] = system: Vero; assay: Cytotoxicity against african green monkey Vero cells after 48 hrs by Neutral Red dye assay; format: cell-based; conditions: chlorocebus sabaeus
Procedure, shortened: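 Kidney […] (VERO) cells were seeded at 25,000 cells/well and incubated for 24 h, then exposed to samples for 48 h. Viable cells were counted by Neutral Red dye uptake. IC50 was taken from growth-inhibition versus concentration curves. Doxorubicin served as the positive control and DMSO as the vehicle control.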

[2] = system: Cryptococcus neoformans; assay: Antifungal activity against Cryptococcus neoformans ATCC 90113 by CLSI method; format: functional, organism-based
Procedure, shortened: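 Test samples in DMSO were serially diluted in saline and run in duplicate in Sabouraud dextrose broth, with final concentrations starting at 20 μg/mL. Absorbance at 530 nm was read before and after incubation. Each plate carried growth, solvent and media-blank controls, with amphotericin B as the drug control. IC50 (50% inhibition relative to controls) was obtained by curve fitting.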

[3] = system: Vero; assay: Cytotoxicity against african green monkey Vero cells at 10 ug/ml after 48 hrs by Neutral Red dye assay; format: cell-based; conditions: chlorocebus sabaeus

Row | Structure (SMILES) | IC50 ([2]; read-out: IC50) | IC50 ([2]; read-out: pIC50 (converted)) | Activity [1] | Activity [3]
1 | [I-].c1ccc(Sc2cc3ccccc3[n+](CCCCCC3CCCCC3)c2)cc1 |  |  | 8.89 µM | 
2 | Cc1ccccc1Sc1cc2ccccc2[n+](CCCCCC2CCCCC2)c1.[I-] |  |  | 7.53 µM | 
3 | Cc1cccc(Sc2cc3ccccc3[n+](CCCCCC3CCCCC3)c2)c1.[I-] |  |  | 6.96 µM | 
4 | Cc1ccc(Sc2cc3ccccc3[n+](CCCCCC3CCCCC3)c2)cc1.[I-] |  |  | 5.27 µM | 
5 | Oc1ccccc1Sc1cc2ccccc2[n+](CCCCCC2CCCCC2)c1.[I-] |  |  | 17.4 µM | 
6 | Oc1ccc(Sc2cc3ccccc3[n+](CCCCCC3CCCCC3)c2)cc1.[I-] |  |  |  | Non-toxic
7 | FC(F)(F)c1cccc(Sc2cc3ccccc3[n+](CCCCCC3CCCCC3)c2)c1.[I-] |  |  |  | Non-toxic
8 | FC(F)(F)c1ccc(Sc2cc3ccccc3[n+](CCCCCC3CCCCC3)c2)cc1.[I-] |  |  |  | Non-toxic
9 | COc1ccc(Sc2cc3ccccc3[n+](CCCCCC3CCCCC3)c2)cc1.[I-] | 731 nM | 731 nM | 7.67 µM | 
10 | Clc1ccccc1CSc1cc2ccccc2[n+](CCCCCC2CCCCC2)c1.[I-] | 1350 nM | 1350 nM |  | Non-toxic
11 | FC(F)(F)c1ccc(CSc2cc3ccccc3[n+](CCCCCC3CCCCC3)c2)cc1.[I-] | 416 nM | 417 nM | 7.94 µM | 
12 | [I-].[O-][S+](c1cccc(C(F)(F)F)c1)c1cc2ccccc2[n+](CCCCCc2ccccc2)c1 (stereo not given) | 10900 nM | 10900 nM |  | Non-toxic
13 | [I-].[O-][S+](c1cc2ccccc2[n+](CCCCCc2ccccc2)c1)c1ccccc1C(F)(F)F (stereo not given) | 9250 nM | 9250 nM |  | Non-toxic
14 | CC(C)(C)c1ccc(CSc2cc3ccccc3[n+](CCCCCC3CCCCC3)c2)cc1.[I-] | 883 nM | 883 nM |  | Non-toxic
15 | Fc1ccccc1CSc1cc2ccccc2[n+](CCCCCC2CCCCC2)c1.[I-] | 948 nM | 948 nM |  | Non-toxic
16 | Fc1cccc(CSc2cc3ccccc3[n+](CCCCCC3CCCCC3)c2)c1.[I-] | 711 nM | 711 nM |  | Non-toxic
17 | COc1ccccc1CSc1cc2ccccc2[n+](CCCCCC2CCCCC2)c1.[I-] | 623 nM | 624 nM |  | Non-toxic
18 | Brc1ccccc1CSc1cc2ccccc2[n+](CCCCCC2CCCCC2)c1.[I-] | 1130 nM | 1130 nM |  | Non-toxic
19 | Brc1cccc(CSc2cc3ccccc3[n+](CCCCCC3CCCCC3)c2)c1.[I-] | 360 nM | 361 nM |  | Non-toxic
20 | Brc1ccc(CSc2cc3ccccc3[n+](CCCCCC3CCCCC3)c2)cc1.[I-] | 369 nM | 370 nM |  | Non-toxic
21 | C[n+]1c2ccccc2cc2[n-]c3ccccc3c21 [CRYPTOLEPINE] | 43300 nM | 43300 nM | 8.88 µM | 

Further lines, with some results ahead:

Row | IC50 ([2]; read-out: IC50) | IC50 ([2]; read-out: pIC50 (converted)) | Structure (SMILES) | Activity [1] | Activity [3]
22 | 13200 nM | 13200 nM | Fc1cccc(Sc2cc3ccccc3[n+](CCCCCC3CCCCC3)c2)c1.[I-] | 1.23 µM | 
23 | 18500 nM | 18500 nM | COc1cccc(Sc2cc3ccccc3[n+](CCCCCC3CCCCC3)c2)c1.[I-] | 8.22 µM | 
24 | 2340 nM | 2340 nM | Oc1cccc(Sc2cc3ccccc3[n+](CCCCCC3CCCCC3)c2)c1.[I-] |  | Non-toxic
25 | 3740 nM | 3740 nM | FC(F)(F)c1ccccc1Sc1cc2ccccc2[n+](CCCCCC2CCCCC2)c1.[I-] |  | Non-toxic
26 | 301 nM | 301 nM | [I-].c1ccc(CSc2cc3ccccc3[n+](CCCCCC3CCCCC3)c2)cc1 |  | Non-toxic
27 | 88 nM | 88.3 nM | Clc1ccc(CSc2cc3ccccc3[n+](CCCCCC3CCCCC3)c2)cc1.[I-] | 2.3 µM | 
28 | 769 nM | 769 nM | Cc1cccc(CSc2cc3ccccc3[n+](CCCCCC3CCCCC3)c2)c1.[I-] | 4.95 µM | 
29 | 458 nM | 458 nM | Cc1ccc(CSc2cc3ccccc3[n+](CCCCCC3CCCCC3)c2)cc1.[I-] | 6.78 µM | 
30 | 27500 nM | 27500 nM | [I-].[O-][S+](c1ccc(F)cc1)c1cc2ccccc2[n+](CCCCCc2ccccc2)c1 (stereo not given) |  | Non-toxic
31 | 9080 nM | 9080 nM | [I-].[O-][S+](c1cc2ccccc2[n+](CCCCCc2ccccc2)c1)c1ccccc1Br (stereo not given) |  | Non-toxic
32 | 14900 nM |  | [I-].[O-][S+](c1ccc(Br)cc1)c1cc2ccccc2[n+](CCCCCc2ccccc2)c1 (stereo not given) |  | Non-toxic
33 | 10000 nM |  | [I-].[O-][S+](c1ccc(C(F)(F)F)cc1)c1cc2ccccc2[n+](CCCCCc2ccccc2)c1 (stereo not given) | 21.4 µM | 
34 | 9040 nM | 9040 nM | Oc1ccc(CSc2cc3ccccc3[n+](CCCCCC3CCCCC3)c2)cc1.[I-] |  | Non-toxic
35 | 677 nM | 678 nM | Fc1ccc(CSc2cc3ccccc3[n+](CCCCCC3CCCCC3)c2)cc1.[I-] |  | Non-toxic
36 | 606 nM | 607 nM | COc1cccc(CSc2cc3ccccc3[n+](CCCCCC3CCCCC3)c2)c1.[I-] |  | Non-toxic
37 | 2150 nM | 2150 nM | COc1ccc(CSc2cc3ccccc3[n+](CCCCCC3CCCCC3)c2)cc1.[I-] |  | Non-toxic
38 | 422 nM |  | C[C@@H]1[C@H](O)[C@@H](C)/C=C/C=C/C=C/C=C/C=C/C=C/C=C/[C@H](O[C@@H]2O[C@H](C)[C@@H](O)[C@H](N)[C@@H]2O)C[C@@H]2O[C@](O)(C[C@@H](O)C[C@@H](O)[C@H](O)CC[C@@H](O)C[C@@H](O)CC(=O)O[C@H]1C)C[C@H](O)[C@H]2C(=O)O [AMPHOTERICIN B] | 7.03 µM | 
